Results on 16 compounds are retold here after PubChem BioAssay.

SMILES strings stand for the structures. Activity calls are given as the source filed them.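 Rule for the calls, unless noted: active = viability at or below 30% in both replicate assays; inconclusive = viability at or below 30% in just one of the two assays; inactive = the rest.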

A short description of test [1]: Her2 expression decrease, cell viability multiplex – SKBR3 breast tumor cells, AlphaScreen, ATP viability, primary screen (AID 461;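 active = Her2 level under about 52% in both replicate screens, with viability over 70% of control, limit read from the data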;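 for Her2 level: lower value means less Her2 protein in the cells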;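 for viability: percent of carrier control wells set as 100% viability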). The note with it: SKBR3 Her2 protein level, 18-24 h, measured here: SKBR3 viability, ATP luminescence, at 10 µM.
Test [2] concerns the target Receptor tyrosine-protein kinase erbB-2 (Homo sapiens) (UniProt P04626). The test is described as above. The note with it: 18-24 h, at 10 µM, stronger effect = lower value.
Test [3] in a line: reduced viability of SK-BR-3 breast cancer cells – cell-based, 24 h, human, pilot screen (AID 572;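 active = viability at or below 10% of carrier control in both of two separate runs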;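 note: compound exposure lasted between 18 and 24 h rather than exactly 24 h; 100% = carrier-treated control wells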). The note with it: SK-BR-3 viability, CellTiter-Glo luminescence, at 10 µM, stronger effect = lower value. For orientation: ATP-based viability assays read luminescence as a measure of living cells.
Test [4] in a line: HUVEC growth inhibition – cell-based, human, primary screen (AID 575).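 Note: 100% = median of untreated cell wells with 0.1% DMSO on each plate.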 The following applies: HUVEC proliferation, CellTiter-Glo luminescence, 72 h; at 10 µM; stronger effect = lower value. The procedure, abridged:
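material = primary HUVEC, no more than 12 passages | input = 1250 cells per well | controls = vehicle and MePR control wells | measured by = CTG luminescence | times = 72 h compound incubation | format = collagen-coated 384-well format | read-out = % viability vs DMSO wells | doses = single 10 µM dose, 0.1% DMSO, from 5x medium stock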

Test [5] is described as follows: MRP1 drug-resistance reversers in H69AR cells – cell-based, doxorubicin co-treatment, pilot screen (AID 601;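 active = viability loss from added drug above about 55%, and viability with drug at most 40%, in both replicates, limit read from the data, passing the limit was not always enough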). The following applies: CellTiter-Glo, 72 h, at 10 µM; for differential viability (reversal): stronger effect = higher value.
Test [6] in a line: yeast transport mutant growth inhibition pilot in 384-well plates, post-Golgi transport modulator project (AID 636; in the data active = inhibition above about 31%). The note with it: absorbance 615 nm, about 18 h, stronger effect = higher value.
Test [7] is described as follows: growth suppression of yeast trafficking mutant, preliminary HTS, modulators of trafficking downstream of Golgi apparatus project, 1536-format plate, OD 615 nm (AID 637; in the data active = inhibition above about 30%). The note with it: yeast transport mutant growth, absorbance 615 nm, 18 h; stronger effect = higher value.
The mark [8] stands for this setting: H69AR cells + 2 uM doxorubicin, measured here: viability with 2 uM doxorubicin, stronger effect = lower value.
Setting [9] is: H69AR cells, compound alone cytotoxicity.

Receptor tyrosine-protein kinase erbB-2 (Homo sapiens), sequence (P04626 whole entry, looked up): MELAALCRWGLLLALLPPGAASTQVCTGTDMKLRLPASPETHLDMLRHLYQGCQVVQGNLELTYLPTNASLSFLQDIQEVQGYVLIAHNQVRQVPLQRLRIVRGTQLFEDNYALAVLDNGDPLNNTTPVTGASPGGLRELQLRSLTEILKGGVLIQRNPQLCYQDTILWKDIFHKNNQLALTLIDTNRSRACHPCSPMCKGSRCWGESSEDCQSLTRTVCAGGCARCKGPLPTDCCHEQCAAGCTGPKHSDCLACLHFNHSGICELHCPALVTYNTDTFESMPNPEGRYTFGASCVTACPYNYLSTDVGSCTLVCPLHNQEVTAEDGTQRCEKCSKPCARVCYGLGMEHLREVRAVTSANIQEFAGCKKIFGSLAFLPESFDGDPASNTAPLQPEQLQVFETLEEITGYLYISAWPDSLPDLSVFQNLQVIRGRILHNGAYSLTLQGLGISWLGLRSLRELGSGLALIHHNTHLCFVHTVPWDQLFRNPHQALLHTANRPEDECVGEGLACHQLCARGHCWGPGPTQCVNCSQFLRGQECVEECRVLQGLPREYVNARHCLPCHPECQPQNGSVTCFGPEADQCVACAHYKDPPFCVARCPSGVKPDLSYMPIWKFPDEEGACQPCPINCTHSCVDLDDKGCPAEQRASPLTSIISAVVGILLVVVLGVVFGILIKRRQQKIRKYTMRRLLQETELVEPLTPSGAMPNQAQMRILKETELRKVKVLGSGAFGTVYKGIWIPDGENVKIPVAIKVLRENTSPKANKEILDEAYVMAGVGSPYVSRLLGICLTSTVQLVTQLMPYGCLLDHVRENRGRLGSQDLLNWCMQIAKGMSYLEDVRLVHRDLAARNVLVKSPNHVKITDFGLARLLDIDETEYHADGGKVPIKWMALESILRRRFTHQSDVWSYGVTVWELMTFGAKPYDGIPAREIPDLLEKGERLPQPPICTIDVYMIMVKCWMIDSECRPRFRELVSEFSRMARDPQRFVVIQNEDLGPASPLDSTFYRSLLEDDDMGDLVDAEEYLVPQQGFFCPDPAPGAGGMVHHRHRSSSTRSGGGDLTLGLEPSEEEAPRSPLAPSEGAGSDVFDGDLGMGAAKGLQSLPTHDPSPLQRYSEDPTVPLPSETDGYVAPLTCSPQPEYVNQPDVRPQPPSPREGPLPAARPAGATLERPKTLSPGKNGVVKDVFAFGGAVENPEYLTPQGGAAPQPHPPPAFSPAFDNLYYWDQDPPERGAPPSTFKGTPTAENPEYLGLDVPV

Consider `N#CC1=C(N)n2c(s/c(=C\c3ccco3)c2=O)=C(C#N)C1c1ccco1` (centres undefined), for which the viability in test [1] is 100%; in test [3], 100% (inactive); in test [4] it was 78.6% (inactive); in test [5] (setting [8]) it was 58%; in test [5] (setting [9]), 47.4%. The Her2 level in test [2] was 31.5% (active). Also, in test [5] (H69AR cells + 2 uM doxorubicin), the differential viability (reversal) was -10.7% (inactive). Besides, the inhibition in test [6] was 0.13% (inactive); in test [7] it was -4.36% (inactive).
With `CSc1nc(N)nc(SCCS(=O)(=O)c2ccc(Cl)cc2)c1C#N`, the viability was 90.5% in test [1]; 90.5% (inactive) in test [3]; 56.6% (inactive) in test [4]; 34.2% in test [5] (setting [8]); 26.9% in test [5] (setting [9]). The Her2 level in test [2] was 68% (inactive). Besides, the differential viability (reversal) in test [5] (H69AR cells + 2 uM doxorubicin) was -7.24% (inactive). Also, the inhibition was -3.47% (inactive) in test [6] and -3.65% (inactive) in test [7].
Turning to `COc1ccc(N2C(=O)C(Cl)=C(Nc3c(C)n(C)n(-c4ccccc4)c3=O)C2=O)cc1`, the viability in test [1] was 94%; in test [3], 94% (inactive); in test [4], 81.1% (inactive); in test [5] (setting [8]) it was 35.3%; in test [5] (setting [9]) it was 45.3%. Also, the Her2 level in test [2] was 68% (inactive). The differential viability (reversal) in test [5] (H69AR cells + 2 uM doxorubicin) is 10% (inactive). The figures for the inhibition in test [6] and in test [7] were -1.71% (inactive) and -6.03% (inactive), respectively.
As for `N#Cc1c(N)nc(SCc2ccncc2)c(C#N)c1-c1cccs1`, the viability in test [1] was 98.5%; in test [3], 98.5% (inactive); in test [4] it was 79% (inactive); in test [5] (setting [8]), 14.9%; in test [5] (setting [9]) it was 52.3%. In addition, the Her2 level in test [2] is 71% (inactive). Also, the differential viability (reversal) in test [5] (H69AR cells + 2 uM doxorubicin) was 37.4% (inactive). Moreover, the inhibition is -0.53% (inactive) in test [6] and 7.74% (inactive) in test [7].
For `CC(=O)c1ccccc1Oc1nc(CN2CCOCC2)nc2scc(-c3cccs3)c12`, the viability in test [1] is 87.5%; in test [3], 87.5% (inactive); in test [4], 73.3% (inactive); in test [5] (setting [8]) it was 17.1%; in test [5] (setting [9]) it was 49.9%. In addition, in test [2], the Her2 level is 79% (inactive). For the same compound, the differential viability (reversal) in test [5] (H69AR cells + 2 uM doxorubicin) is 32.8% (inactive). Besides, the figures for the inhibition in test [6] and in test [7] were -8.24% (inactive) and 2.46% (inactive), respectively.
For `CCOC(=O)N1CCN(CCC(=O)c2ccc(Cl)cc2)CC1`, the viability in test [1] was 106%; in test [3], 106% (inactive); in test [4], 86.4% (inactive); in test [5] (setting [8]), 17.9%; in test [5] (setting [9]), 12.8%. Moreover, the Her2 level in test [2] is 89.5% (inactive). Further, in test [5] (H69AR cells + 2 uM doxorubicin), the differential viability (reversal) was -5.11% (inactive). Further, the values for the inhibition in test [6] and in test [7] were -2.99% (inactive) and -6.51% (inactive), respectively.
On to `CCOC(=O)c1sc(NC(=O)CSc2n[nH]c(-c3ccccc3)n2)c(C#N)c1C`, for which the viability is 122% in test [1]; 122% (inactive) in test [3]; 48.2% (inactive) in test [4]; 32% in test [5] (setting [8]); 41.3% in test [5] (setting [9]). For the same compound, the Her2 level in test [2] is 65.5% (inactive). For the same compound, the differential viability (reversal) in test [5] (H69AR cells + 2 uM doxorubicin) was 9.27% (inactive). Further, the inhibition in test [6] was -6.27% (inactive); in test [7] it was 2.38% (inactive).
For `CCOc1ccccc1-n1nnnc1SCC(=O)Nc1cc2oc3ccccc3c2cc1OC`, the viability was 68.5% in test [1]; 68.5% (inactive) in test [3]; 63.6% (inactive) in test [4]; 54.7% in test [5] (setting [8]); 43.6% in test [5] (setting [9]). Further, the Her2 level in test [2] is 102% (inactive). Moreover, the differential viability (reversal) in test [5] (H69AR cells + 2 uM doxorubicin) was -11.1% (inactive). The inhibition was 4.16% (inactive) in test [6] and -9.05% (inactive) in test [7].
Take `CC(=O)N1CCN(c2ccc(NC(=O)c3ccc(C(C)(C)C)cc3)cc2)CC1`: the viability in test [1] is 74.5%; in test [3], 74.5% (inactive); in test [4], 38.7% (inactive); in test [5] (setting [8]), 56.6%; in test [5] (setting [9]), 44.2%. Further, in test [2], the Her2 level was 94% (inactive). The differential viability (reversal) in test [5] (H69AR cells + 2 uM doxorubicin) was -12.4% (inactive). The inhibition in test [6] was -6.08% (inactive); in test [7], -11.3% (inactive).
Regarding `C=C(C)COc1ccc(-c2nc(N)ncc2Oc2ccccc2OCC)c(O)c1`, the viability in test [1] was 79%; in test [3], 79% (inactive); in test [4], 85.5% (inactive); in test [5] (setting [8]), 51.6%; in test [5] (setting [9]), 39.1%. The Her2 level in test [2] was 84.5% (inactive). For the same compound, the differential viability (reversal) in test [5] (H69AR cells + 2 uM doxorubicin) is -12.4% (inactive). The inhibition is -0.66% (inactive) in test [6] and 24.4% (inactive) in test [7].
Regarding `O=C(NCc1ccc2c(c1)OCO2)c1cccc2c1C(=O)N(C1CCCCC1)C2`, the viability in test [1] was 102%; in test [3], 102% (inactive); in test [4], 87% (inactive); in test [5] (setting [8]), 71.9%; in test [5] (setting [9]), 59.2%. Further, the Her2 level in test [2] was 72.5% (inactive). Further, the differential viability (reversal) in test [5] (H69AR cells + 2 uM doxorubicin) was -12.7% (inactive). In addition, the inhibition is -0.38% (inactive) in test [6] and 2.83% (inactive) in test [7].
Regarding `CC(C)Cn1c(=O)c(C(=O)NCc2ccccn2)c(O)c2ccccc21`, the viability was 110% in test [1]; 110% (inactive) in test [3]; 61.4% (inactive) in test [4]; 67.3% in test [5] (setting [8]); 52.3% in test [5] (setting [9]). In addition, in test [2], the Her2 level was 78.5% (inactive). For the same compound, in test [5] (H69AR cells + 2 uM doxorubicin), the differential viability (reversal) was -15% (inactive). The inhibition in test [6] was -7.43% (inactive); in test [7] it was -3.17% (inactive).
As to `CCOC(=O)c1sc2nc(SCC(=O)NCc3ccco3)n(Cc3ccccc3)c(=O)c2c1C`, the viability is 90.5% in test [1]; 90.5% (inactive) in test [3]; 82% (inactive) in test [4]; 33% in test [5] (setting [8]); 46% in test [5] (setting [9]). Also, the Her2 level in test [2] was 84% (inactive). In addition, the differential viability (reversal) in test [5] (H69AR cells + 2 uM doxorubicin) is 13% (inactive). Moreover, the inhibition was -5.68% (inactive) in test [6] and 0.98% (inactive) in test [7].
On to `Cc1csc2ncc(C(=O)Nc3ccccc3Cl)c(=O)n12`, for which the viability in test [1] was 87.5%; in test [3], 87.5% (inactive); in test [4] it was 66.8% (inactive); in test [5] (setting [8]), 44.5%; in test [5] (setting [9]) it was 48.3%. Further, in test [2], the Her2 level was 86% (inactive). Moreover, in test [5] (H69AR cells + 2 uM doxorubicin), the differential viability (reversal) was 3.82% (inactive). Moreover, the inhibition is -4.13% (inactive) in test [6] and 4.5% (inactive) in test [7].
On to `CC1=C(C(=O)OC2CCCCC2)C(c2ccc(C)o2)C2=C(CC(C)(C)CC2=O)N1` (centres undefined), for which the viability in test [1] is 77.5%; in test [3], 77.5% (inactive); in test [4], 50.5% (inactive); in test [5] (setting [8]), 37.4%; in test [5] (setting [9]), 50.5%. Moreover, in test [2], the Her2 level was 83% (inactive). Besides, the differential viability (reversal) in test [5] (H69AR cells + 2 uM doxorubicin) is 13.1% (inactive). Also, the inhibition in test [6] is 0.38% (inactive); in test [7], -7.83% (inactive).
On to `CCc1cc2c(=O)c(-c3nc4ccccc4[nH]3)coc2cc1OC(=O)N1CCOCC1`, for which the viability in test [1] is 100%; in test [3], 100% (inactive); in test [4], 64.8% (inactive); in test [5] (setting [8]) it was 71.6%; in test [5] (setting [9]), 57.7%. The Her2 level in test [2] is 81.5% (inactive). The differential viability (reversal) in test [5] (H69AR cells + 2 uM doxorubicin) was -13.9% (inactive). Moreover, the inhibition in test [6] is -5.07% (inactive); in test [7] it was -5.08% (inactive).

As a reminder, the viability is a read-out of living cells in per cent, often relative to untreated cells. For orientation: inhibition means the drop in the measured response relative to a control, in per cent.
